Data as given in ChEMBL document CHEMBL1126132, “5,5-disubstituted hydantoins: syntheses and anti-HIV activity” (J Med Chem, 1992).

Legend:
[1] = system: CCRF-CEM; test: Inhibition of HIV-1 RF induced cytotoxicity in CEM cells; Inactive.; type: functional, cell-based
Method in brief: (§1)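 CEM cells at 5×10^3 per well were infected with HIV-1 RF at MOI 0.01, chosen to give complete cell killing by day 6. Five serial half-log dilutions starting at 100 μM were tested in triplicate. After 6 days at 37 °C, viability was read by XTT. IC50 is the minimum concentration inhibiting CPE by 50%, from semilog regression curve fitting.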

[2] = system: CCRF-CEM; test: Compound was tested for antiviral activity by measuring its ability to inhibit HIV induced virus production in CEM cells; NT indicates nontoxic uM; type: functional, cell-based; conditions: Homo sapiens
Method in brief: (§2)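 Cytotoxicity was measured in uninfected cells with drug, in CEM or MT-2 at 5×10^3 per well. There were five half-log dilutions up to 100 μM, the highest concentration, in triplicate. Cells were incubated 6 days at 37 °C and viability was read by XTT. TC25 is the minimum concentration cutting viability by 25%; NT means nontoxic up to 100 μM.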

[3] = system: MT2; test: Inhibition of HIV-1 RF induced cytotoxicity in MT-2 cells; Inactive.; type: functional, cell-based
Method in brief: (§3)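 MT-2 cells at 5×10^3 per well were infected with HIV-1 RF at MOI 0.005, chosen to give complete killing at 6 days. Triplicate wells received five half-log dilutions from 100 μM. After 6 days at 37 °C, XTT colorimetry gave viability. IC50 is the minimum concentration reducing CPE by 50%, calculated by semilog regression.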

[4] = system: MT2; test: Compound was tested for antiviral activity by measuring its ability to inhibit HIV induced virus production in MT-2 cells; NT indicates nontoxic uM; type: functional, cell-based; method in brief: as §2
[5] = system: Human immunodeficiency virus type 1 (RF/HAT ISOLATE); test: Inhibition of HIV-1 RF viral production in MT-2 cells.; type: functional, Human immunodeficiency virus 1, MT2
[6] = system: CCRF-CEM; test: Compound was tested for antiviral activity by measuring its ability to inhibit HIV induced virus production in CEM cells; type: functional, Homo sapiens
[7] = system: CCRF-CEM; test: Compound was tested for antiviral activity by measuring its ability to inhibit HIV induced cell killing in CEM cells; type: functional, cell-based; conditions: Homo sapiens; method in brief: as §1
[8] = system: MT2; test: Compound was tested for antiviral activity by measuring its ability to inhibit HIV induced cell killing in MT-2 cells; type: functional, cell-based; conditions: Homo sapiens; method in brief: as §3

Row | Structure (SMILES) | IC50 [1] | TC25 [2] | IC50 [3] | TC25 ([4]; Homo sapiens) | TC25 [5] | TC25 [6] | IC50 [7] | IC50 [8] | TC25 [4] | NT [4]
1 | O=C1NC(=O)C(CSCc2cccnc2)(CSCc2cccnc2)N1 | Nontoxic up to 100uM | Nontoxic up to 100uM | Nontoxic up to 100uM | Nontoxic up to 100uM |  |  |  |  |  | 
2 | NC(CSCc1ccccc1)(CSCc1ccccc1)C(=O)O | Nontoxic up to 100uM | Nontoxic up to 100uM | Nontoxic up to 100uM |  | 60 µM |  |  |  |  | 
3 | O=C1NC(=O)C(CSCc2ccccc2)N1 (configuration not stated) | Nontoxic up to 100uM |  |  |  | 2 µM | 5 µM |  |  |  | 
4 | O=C1NC(=O)C(CSCC2CCCCC2)(CSCC2CCCCC2)N1 | Nontoxic up to 100uM |  | Nontoxic up to 100uM |  | 12 µM | 8 µM |  |  |  | 
5 | COc1ccc(CSCC2(CSCc3ccc(OC)cc3)NC(=O)NC2=O)cc1 |  |  | Nontoxic up to 100uM |  | 6 µM | 6 µM | 23 µM |  |  | 
6 | O=C1NC(=O)C(CSCc2ccccc2)(CSCc2ccccc2)N1 | Nontoxic up to 100uM | Nontoxic up to 100uM |  |  |  |  |  | 17 µM | Nontoxic up to 100uM | 
7 | S=C1NC(=S)C(CSCc2ccccc2)(CSCc2ccccc2)N1 | Nontoxic up to 100uM |  |  |  | 16 µM | 16 µM |  |  |  | 
8 | O=C1NC(=O)C(CSCc2ccc(Br)cc2)(CSCc2ccc(Br)cc2)N1 | Nontoxic up to 100uM |  | Nontoxic up to 100uM |  | 7 µM | 16 µM |  |  |  | 
9 | O=C1NC(=O)C(CSc2ccccc2)(CSc2ccccc2)N1 | Nontoxic up to 100uM |  |  |  | 50 µM | 64 µM |  |  |  | 
10 | O=C1NC(=O)C(CSCc2cccc3ccccc23)(CSCc2cccc3ccccc23)N1 | Nontoxic up to 100uM | Nontoxic up to 100uM | Nontoxic up to 100uM | Nontoxic up to 100uM |  |  |  |  |  | 
11 | O=C1NC(=O)C(CSc2ccncc2)(CSc2ccncc2)N1 | Nontoxic up to 100uM | Nontoxic up to 100uM | Nontoxic up to 100uM |  |  |  |  |  |  | Nontoxic up to 100uM
12 | O=C1NC(=O)C(CS)(CS)N1 |  |  | Nontoxic up to 100uM |  | 0.8 µM | 3 µM | 0.6 µM |  |  | 
13 | O=C1NC(=O)C(CSCCO)(CSCc2ccccc2)N1 (configuration not stated) | Nontoxic up to 100uM | Nontoxic up to 100uM | Nontoxic up to 100uM | Nontoxic up to 100uM |  |  |  |  |  | 
14 | O=C1NC(=O)C(COCc2ccccc2)(COCc2ccccc2)N1 | Nontoxic up to 100uM |  | Nontoxic up to 100uM |  | 87 µM | >100 µM |  |  |  | 
15 | O=C1NC(=O)C(CSCc2ccccn2)(CSCc2ccccn2)N1 | Nontoxic up to 100uM | Nontoxic up to 100uM |  | Nontoxic up to 100uM |  |  |  | 81 µM |  | 
16 | O=C1NC(=O)C(CSCc2ccncc2)(CSCc2ccncc2)N1 |  | Nontoxic up to 100uM | Nontoxic up to 100uM |  | 45 µM |  | 53 µM |  |  | 
17 | COC(=O)c1ccc(CSCC2(CSCc3ccc(C(=O)OC)cc3)NC(=O)NC2=O)cc1 | Nontoxic up to 100uM |  | Nontoxic up to 100uM |  | 10 µM | 25 µM |  |  |  | 
18 | O=C1NC(=O)C(CSCc2ccc([N+](=O)[O-])cc2)(CSCc2ccc([N+](=O)[O-])cc2)N1 |  |  | Nontoxic up to 100uM |  | 5 µM | 9 µM | 19 µM |  |  | 
19 | Nc1ccc(CSCC2(CSCc3ccc(N)cc3)NC(=O)NC2=O)cc1 |  | Nontoxic up to 100uM |  |  | 16 µM |  | 88 µM | 6 µM |  | 
20 | O=C1NC(=O)C(CSCc2ccc(C(=O)O)cc2)(CSCc2ccc(C(=O)O)cc2)N1 | Nontoxic up to 100uM | Nontoxic up to 100uM | Nontoxic up to 100uM |  |  |  |  |  | Nontoxic up to 100uM | 
21 | O=C1NC(=O)C(CS)(CSCc2ccccc2)N1 (configuration not stated) | Nontoxic up to 100uM |  |  |  | 50 µM | 34 µM |  |  |  | 
22 | O=C1NC(=O)C(CSCc2cccs2)(CSCc2cccs2)N1 | Nontoxic up to 100uM | Nontoxic up to 100uM | Nontoxic up to 100uM |  | 17 µM |  |  |  |  | 
23 | N#Cc1ccc(CSCC2(CSCc3ccc(C#N)cc3)NC(=O)NC2=O)cc1 |  |  | Nontoxic up to 100uM |  | 8 µM | 15 µM | 25 µM |  |  | 
24 | O=C1NC(=O)C(CSC(=O)c2ccccc2)(CSC(=O)c2ccccc2)N1 |  |  | Nontoxic up to 100uM |  | 5 µM | 31 µM | 7 µM |  |  | 
